Data: ChEMBL document CHEMBL4828729, “MSBA-S - A pentacyclic sulfamate as a new option for radiotherapy of human breast cancer cells” (Eur J Med Chem, 2021)
The source made the active and inactive calls.

Legend:
MDA-MB-231 [1] = assay: Antimigratory activity against human MDA-MB-231 cells assessed as inhibition of cell migration measured by wound healing assay relative to control; assay type: functional
[2] = test system: MDA-MB-231 (Homo sapiens); assay: Antimigratory activity against human MDA-MB-231 cells assessed as inhibition of cell migration measured by wound healing assay
MDA-MB-231 [3] = assay: Induction of apoptosis in human MDA-MB-231 cells assessed as nuclei shrinkage at 40 uM measured after 72 hrs by DAPI staining based fluorescence microscopy relative to control; assay type: functional
Method in brief: (§1)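 After 72 h treatment under standard conditions, cells were trypsinized and pelleted together with the culture supernatant. They were resuspended in PBS, fixed in 70% ethanol, cytospun onto slides and stained with DAPI for 5 min. Apoptotic cells were scored by nuclear shrinkage. Mean +SD of three independent experiments.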

Hs-578T [4] = assay: Cytotoxicity against human Hs-578T cells assessed as reduction in cell viability measured after 96 hrs by SRB assay; assay type: functional, cell-based
Method in brief: (§2)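 Compounds were prepared as 20 mM DMSO stocks and applied 24 h after seeding in 96-well plates at 1-100 (so in the source) for 96 h under standard conditions. Cells were fixed with 10% trichloroacetic acid, stained with 0.4% SRB, washed with 1% acetic acid and dissolved in 20 mM Tris base. Absorbance was read at 540 nm. IC50 is the half-maximal inhibitory concentration, with a cut-off of 50. Mean ± SD of at least three independent experiments.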

Hs-578T [5] = assay: Anticlonogenic activity against human Hs-578T cells assessed as clonogenic survival rate at 40 uM measured after 24 hrs by giemsa staining based survival assay relative to control; assay type: functional
Method in brief: (§3)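 Cells seeded in 6-well plates and treated 24 h after seeding for 24 h. They were then trypsinized, counted and reseeded at 300 or 600 cells per 75 cm² flask. Colonies grew for about 12-14 days before paraformaldehyde fixation and 10% Giemsa staining. Only colonies of more than about 50 cells were scored for surviving fraction relative to control. Mean +SD of three independent experiments.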

MDA-MB-231 [6] = assay: Cytotoxicity against human MDA-MB-231 cells assessed as reduction in cell viability measured after 96 hrs by SRB assay; assay type: functional, cell-based; conditions: MDA-MB-231, 96 h; method in brief: as §2
Hs-578T [7] = assay: Induction of apoptosis in human Hs-578T cells assessed as nuclei shrinkage at 40 uM measured after 72 hrs by DAPI staining based fluorescence microscopy relative to control; assay type: functional; method in brief: as §1
MCF7 = assay: Cytotoxicity against human MCF7 cells assessed as reduction in cell viability measured after 96 hrs by SRB assay; assay type: functional, cell-based; conditions: MCF7, 96 h; method in brief: as §2
BT-20 = assay: Cytotoxicity against human BT-20 cells assessed as reduction in cell viability measured after 96 hrs by SRB assay; assay type: functional, cell-based; conditions: BT-20, 96 h; method in brief: as §2
MDA-MB-231 [8] = assay: Anticlonogenic activity against human MDA-MB-231 cells assessed as clonogenic survival rate at 40 uM measured after 24 hrs by giemsa staining based survival assay relative to control; assay type: functional; conditions: read-out: INH; method in brief: as §3
Hs-578T [9] = assay: Induction of apoptosis in human Hs-578T cells assessed as nuclei shrinkage at 20 uM measured after 72 hrs by DAPI staining based fluorescence microscopy relative to control; assay type: functional; method in brief: as §1
Hs-578T [10] = assay: Induction of apoptosis in human Hs-578T cells assessed as necrotic cells at 10 uM measured after 24 hrs by Annexin V/propidium iodide staining based flow cytometry relative to control; assay type: functional
Method in brief: (§4)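 Cells were seeded in 6-well plates, grown 24 h and then treated for 24 h. They were resuspended in binding buffer (10 mM HEPES/NaOH, 140 mM NaCl, 5 mM CaCl₂, pH 7.4) and stained for 15 min with propidium iodide and/or Annexin V. Flow cytometry classified vital (Q3), necrotic (Q1), late apoptotic (Q2) and apoptotic (Q4) populations.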

MDA-MB-231 [11] = assay: Induction of apoptosis in human MDA-MB-231 cells assessed as necrotic cells at 10 uM measured after 24 hrs by Annexin V/propidium iodide staining based flow cytometry relative to control; assay type: functional; method in brief: as §4
MDA-MB-231 [12] = assay: Induction of apoptosis in human MDA-MB-231 cells assessed as late apoptotic cells at 10 uM measured after 24 hrs by Annexin V/propidium iodide staining based flow cytometry relative to control; assay type: functional; method in brief: as §4
MDA-MB-231 [13] = assay: Induction of apoptosis in human MDA-MB-231 cells assessed as nuclei shrinkage at 10 uM measured after 72 hrs by DAPI staining based fluorescence microscopy relative to control; assay type: functional; method in brief: as §1
Hs-578T [14] = assay: Induction of apoptosis in human Hs-578T cells assessed as nuclei shrinkage at 10 uM measured after 72 hrs by DAPI staining based fluorescence microscopy relative to control; assay type: functional; method in brief: as §1
MDA-MB-231 [15] = assay: Induction of apoptosis in human MDA-MB-231 cells assessed as increase in ROS production at 20 uM measured after 24 hrs by CM-H2DCFDA staining based flow cytometry analysis relative to control; assay type: functional; conditions: dose 5 µM, in the assay text read “at 5 uM” for “at 20 uM”
Method in brief: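 Cells were plated in 6-well plates for 24 h, then treated for 24 h. They were loaded with 0.5 CM-H2DCFDA in PBS with CaCl₂/MgCl₂ for 30 min at 37 °C, washed, exposed to trypsin-EDTA (0.5%) for 3 min at 37 °C and detached with PBS. Fluorescence from dye conversion to chloromethyl-dichlorofluorescein was measured by flow cytometry. Values are fold change versus DMSO-treated cells.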

MDA-MB-231 [16] = assay: Anticlonogenic activity against human MDA-MB-231 cells assessed as clonogenic survival rate at 10 uM measured after 24 hrs by giemsa staining based survival assay relative to control; assay type: functional; method in brief: as §3
Hs-578T [17] = assay: Anticlonogenic activity against human Hs-578T cells assessed as clonogenic survival rate at 10 uM measured after 24 hrs by giemsa staining based survival assay relative to control; assay type: functional; method in brief: as §3
MDA-MB-231 [18] = assay: Induction of apoptosis in human MDA-MB-231 cells assessed as early apoptotic cells at 10 uM measured after 24 hrs by Annexin V/propidium iodide staining based flow cytometry relative to control; assay type: functional; method in brief: as §4
MDA-MB-231 [19] = assay: Radiosensitization activity in human MDA-MB-231 cells assessed as ratio of DMSO treated surviving fraction to compound treated surviving fraction at 5 uM pre-incubated for 24 hrs prior to irradiation and measured by giemsa staining based assay; assay type: functional
Method in brief: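 Cells were incubated for 24 h with 5 (so in the source) compound, then irradiated with 6, 10 or 14 Gy. Colonies of more than about 50 cells were counted after about 12-14 days with Giemsa staining and normalized to unirradiated controls. DMF is the surviving fraction of DMSO control cells divided by that of treated cells, reported at 10% survival.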

Hs-578T [20] = assay: Induction of apoptosis in human Hs-578T cells assessed as late apoptotic cells at 10 uM measured after 24 hrs by Annexin V/propidium iodide staining based flow cytometry relative to control; assay type: functional; method in brief: as §4
Hs-578T [21] = assay: Induction of apoptosis in human Hs-578T cells assessed as early apoptotic cells at 10 uM measured after 24 hrs by Annexin V/propidium iodide staining based flow cytometry relative to control; assay type: functional; method in brief: as §4

SMILES | IC50 (Hs-578T [4]) | inhibition at 40 µM (Hs-578T [5]) | IC50 (MDA-MB-231 [6]) | Activity (Hs-578T [7]) | IC50 (MCF7) | IC50 (BT-20) | clonogenic survival relative to control at 40 µM (MDA-MB-231 [8]) | further results
C=C(C)[C@@H]1CC[C@]2(C(=O)O)CC[C@]3(C)[C@H](CC[C@@H]4[C@@]5(C)CC[C@H](O)C(C)(C)[C@@H]5CC[C@]43C)[C@@H]12 |  |  |  |  |  |  |  | inhibition (MDA-MB-231 [1]): Active; inhibition [2]: Active
C=C(C)[C@@H]1CC[C@]2(C(=O)NCc3ccccc3)CC[C@]3(C)[C@H](CC[C@@H]4[C@@]5(C)CC[C@H](OS(N)(=O)=O)C(C)(C)[C@@H]5CC[C@]43C)[C@@H]12 | 18.8 µM | 73.1% | 15.2 µM | 3.5% | 7.5 µM | 16.2 µM | 80.6% | Activity (MDA-MB-231 [3]): 2.1%
C[C@H]1[C@H](C)CC[C@]2(C(=O)NCc3ccccc3)CC[C@]3(C)C(=CC[C@@H]4[C@@]5(C)CC[C@H](OS(N)(=O)=O)C(C)(C)[C@@H]5CC[C@]43C)[C@H]12 |  | 73.1% |  |  |  | 16.2 µM | 80.6% | Activity (Hs-578T [9]): 3.5%
CC1(C)CC[C@]2(C(=O)O)CC[C@]3(C)C(=CC[C@@H]4[C@@]5(C)CC[C@H](O)C(C)(C)[C@@H]5CC[C@]43C)[C@@H]2C1 |  |  |  |  |  |  |  | inhibition (MDA-MB-231 [1]): inactive
CC1(C)CC[C@]2(C(=O)NCc3ccccc3)CC[C@]3(C)C(=CC[C@@H]4[C@@]5(C)C[C@@H](OS(N)(=O)=O)[C@H](OS(N)(=O)=O)C(C)(C)[C@@H]5CC[C@]43C)[C@@H]2C1 | 3.8 µM |  | 3.7 µM |  | 4.9 µM | 5.8 µM |  | Activity (Hs-578T [10]): 2.6%; Activity (MDA-MB-231 [11]): 1.6%; Activity (MDA-MB-231 [12]): 18.4%; Activity (MDA-MB-231 [13]): 8.9%; Activity (Hs-578T [14]): 22.1%; fold change (FC) (MDA-MB-231 [15]): 5.7; inhibition at 10 µM (MDA-MB-231 [16]): 42.1%; inhibition at 10 µM (Hs-578T [17]): 16.5%; Activity (MDA-MB-231 [18]): 7.4%; Ratio (MDA-MB-231 [19]): 1.14; Activity (Hs-578T [20]): 44.4%; Activity (Hs-578T [21]): 8.7%
CC(=O)[C@@H]1CC[C@]2(C(=O)NCc3ccccc3)CC[C@]3(C)[C@H](CC[C@@H]4[C@@]5(C)CC[C@H](OS(N)(=O)=O)C(C)(C)[C@@H]5CC[C@]43C)[C@@H]12 | 16.9 µM | 73.1% | > 50 µM | 3.5% | 9.3 µM | 32 µM | 80.6% | Activity (MDA-MB-231 [3]): 2.1%
CC1(C)CC[C@]2(C(=O)NCc3ccccc3)CC[C@]3(C)C(=CC[C@@H]4[C@@]5(C)CC[C@H](OS(N)(=O)=O)C(C)(C)[C@@H]5CC[C@]43C)[C@@H]2C1 | 15.8 µM | 73.1% | > 50 µM | 3.5% | > 50 µM | 16.2 µM | 80.6% | 
